Source: ChEMBL document CHEMBL4842389, “Discovery of Dolastatinol: A Synthetic Analog of Dolastatin 10 and Low Nanomolar Inhibitor of Tubulin Polymerization” (ACS Med Chem Lett, 2021)
The source made the active and inactive calls. The calls are words filed in the database; no cut-off is given here. Square brackets hold non-standard residues; d marks the D form. Peptide text beside a SMILES is read from it. Dolaproine = CO[C@@H]([C@@H]1CCCN1)[C@@H](C)C(=O)O; Dil = CC[C@H](C)[C@H](NC)[C@@H](CC(=O)O)OC; NMeV = CN[C@H](C(=O)O)C(C)C

Tests used:
Tubulin (Homo sapiens) = Tubulin (Homo sapiens) (UniProt P68371+Q9H4B7+P0DPH7+P68366+Q13509+Q71U36+P04350+Q3ZCM7+P07437+P68363+Q9BQE3+Q6PEY2+Q13885+Q9BVA1+Q9BUF5); assay: Inhibition of microtubule in human MDA-MB-231 cells assessed as reduction in microtubule network in interphase cells measured after 24 hrs by DAPI staining based immunofluorescence microscopic analysis; format: cell-based; conditions: dose 5-625 nM
Summary of the method: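 MDA-MB-231 cells (10 000/well, 70–80% confluent) treated 24 h at 5, 25, 125 and 625 nM in DMEM. Fixed in 4% paraformaldehyde, permeabilized with 0.2% Triton X-100, blocked in 5% BSA, stained with anti-α-tubulin (DM1A, 1:800, 16 h) and Alexa Fluor 488 secondary, nuclei with DAPI. Imaged at 40×; interphase microtubule network quantified, unpaired two-tailed t test.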

MDA-MB-231 [1] = assay: Cell cycle arrest in human MDA-MB-231 cells assessed as accumulation at G2/M phase at 125 nM after 24 hrs by RNaseA/propidium iodide staining based FACSCalibur flow cytometry (reference value: 26.37 %); format: functional
MDA-MB-231 [2] = assay: Cell cycle arrest in human MDA-MB-231 cells assessed as accumulation at S phase at 125 nM after 24 hrs by RNaseA/propidium iodide staining based FACSCalibur flow cytometry (reference value: 19.96 %); format: functional
MDA-MB-231 [3] = assay: Cell cycle arrest in human MDA-MB-231 cells assessed as accumulation at G1 phase at 125 nM after 24 hrs by RNaseA/propidium iodide staining based FACSCalibur flow cytometry (reference value: 37.64 %); format: functional
MDA-MB-231 [4] = assay: Cell cycle arrest in human MDA-MB-231 cells assessed as accumulation at sub G1 phase at 125 nM after 24 hrs by RNaseA/propidium iodide staining based FACSCalibur flow cytometry (reference value: 3.27 %); format: functional
MDA-MB-231 [5] = assay: Inhibition of cell migration in human MDA-MB-231 cells assessed as reduction of cell mobility at 5 nM measured at 24 hrs by well scratch method; format: functional, cell-based
Summary of the method: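 MDA-MB-231 cells (3 × 10^4/well) attached overnight, then exposed to 5 nM in serum-free DMEM for 48 h. Monolayer scratched, debris washed off, complete medium added without drug. Images taken at 10× at 0 h and after 24 h; percentage wound coverage quantified. Two-tailed unpaired t test.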

MDA-MB-231 [6] = assay: Cytotoxicity against human MDA-MB-231 cells assessed as reduction in cell viability incubated for 96 hrs by XTT assay; format: functional, cell-based
Summary of the method: (§1)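 XTT viability assay on human breast cancer cells. Cells were seeded at 5000 cells/well, left to adhere overnight, then exposed to increasing compound concentrations for 96 h in complete medium with DMSO below 0.05% final. Wells were washed and refed, then given XTT reagent for 3 h, with absorbance read at 450 nm. Response was normalized to DMSO controls. Tetraplicates, three independent experiments. IC50 from a four-parameter variable-slope fit.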

BT-474 = assay: Cytotoxicity against human BT-474 cells assessed as reduction in cell viability incubated for 96 hrs by XTT assay; format: functional, cell-based; conditions: BT-474, 96 h; summary of the method: as §1
SK-BR-3 = assay: Cytotoxicity against human SKBR3 cells assessed as reduction in cell viability incubated for 96 hrs by XTT assay; format: functional, cell-based; conditions: SK-BR-3, 96 h; summary of the method: as §1
MDA-MB-231 [7] = assay: Induction of mitochondrial disintegration in human MDA-MB-231 cells at 625 nM measured after 24 hrs by Mitotracker green dye based fluorescence microscopy; format: functional, cell-based
Summary of the method: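 MDA-MB-231 cells (7000/well) grown overnight in DMEM with 10% FBS, then given 5, 25, 125 or 625 nM for 24 h. Live cells labelled 30 min with 75 nM MitoTracker Green FM in serum- and phenol red-free DMEM, counterstained with DAPI for 15 min, and imaged by fluorescence microscopy at 40× to view mitochondrial fission.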

For CC[C@H](C)[C@@H]([C@@H](CC(=O)N1CCC[C@H]1[C@H](OC)[C@@H](C)C(=O)N[C@@H](Cc1ccccc1)C(=O)O)OC)N(C)C(=O)[C@@H](NC(=O)[C@@H](NC)C(C)C)C(C)C (H-[NMeV]V[Dil][Dolaproine]F-OH), the inhibition (Tubulin (Homo sapiens)) was “Dose-Dependent Effect”, the Activity (MDA-MB-231 [1]) was 32.79% and the Activity (MDA-MB-231 [2]) was 16.11%. The Activity (MDA-MB-231 [3]) was 30.88%, the Activity (MDA-MB-231 [4]) was 9.66% and the inhibition (MDA-MB-231 [5]) was “Active”. For the same molecule, the IC50 (MDA-MB-231 [6]) was “Not Active”, the IC50 (BT-474) was 8.8 nM and the IC50 (SK-BR-3) was 5.3 nM. The Activity (MDA-MB-231 [7]) was “inactive”.
